Results: ChEMBL document CHEMBL3860076, “New inhibitors of tyrosyl-DNA phosphodiesterase I (Tdp 1) combining 7-hydroxycoumarin and monoterpenoid moieties” (Bioorg Med Chem, 2016)

Legend:
[1] = target: T1, Tyrosyl-DNA phosphodiesterase 1 (Homo sapiens, UniProt Q9NUW8)
[2] = target: T1, Tyrosyl-DNA phosphodiesterase 1; test: Reversal of Tdp1-mediated drug resistance in human MCF7 cells assessed as camptothecin CC50 at 5 uM measured after 72 hrs by MTT assay (reference value: 1430 +/- 430 nM); assay type: cell-based
Summary of the method: (§1)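 MCF-7 cells, about 2000 per well, were pre-incubated for 24 h at 37 °C in IMDM (5% CO₂). They were then given graded camptothecin concentrations together with a fixed 5 μM coumarin. After 72 h, viable cells were measured by MTT. Camptothecin CC50 was estimated with and without the coumarin.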

[3] = Cytotoxicity against human RPMI8226 cells expressing low levels of Tdp1 assessed as reduction in cell viability up to 100 uM measured after 72 hrs by MTT assay; assay type: toxicity, cell-based; details: rpmi-8226, 72 h
Summary of the method: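 RPMI 8226 human myeloma cells were seeded at about 2000 per well and treated with the coumarins. They were incubated at 37 °C in RPMI 1640 medium (5% CO₂). Viability was measured by MTT.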

[4] = Cytotoxicity against human MCF7 cells expressing Tdp1 assessed as reduction in cell viability measured after 72 hrs by MTT assay; assay type: toxicity, cell-based; details: for Activity: mcf7, 72 h
Summary of the method: (§2)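 MCF-7 mammary adenocarcinoma cells, about 2000 per well, were pre-incubated for 24 h at 37 °C in IMDM (5% CO₂). They were then exposed to the coumarins over a dose series up to 100 μM. After 72 h, live cells were quantified by colorimetric MTT test. CC50 was read from the dose-response curve.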

[5] = Cytotoxicity against human MCF7 cells expressing Tdp1 assessed as reduction in cell viability up to 100 uM measured after 72 hrs by MTT assay; assay type: toxicity, cell-based; details: mcf7, 72 h
Summary of the method: as §2

[6] = target: T1, Tyrosyl-DNA phosphodiesterase 1; test: Reversal of Tdp1-mediated drug resistance in human MCF7 cells assessed as fold reduction in camptothecin CC50 at 5 uM measured after 72 hrs by MTT assay relative to camptothecin alone; assay type: cell-based
Summary of the method: as §1

T1 sequence (Q9NUW8 whole entry): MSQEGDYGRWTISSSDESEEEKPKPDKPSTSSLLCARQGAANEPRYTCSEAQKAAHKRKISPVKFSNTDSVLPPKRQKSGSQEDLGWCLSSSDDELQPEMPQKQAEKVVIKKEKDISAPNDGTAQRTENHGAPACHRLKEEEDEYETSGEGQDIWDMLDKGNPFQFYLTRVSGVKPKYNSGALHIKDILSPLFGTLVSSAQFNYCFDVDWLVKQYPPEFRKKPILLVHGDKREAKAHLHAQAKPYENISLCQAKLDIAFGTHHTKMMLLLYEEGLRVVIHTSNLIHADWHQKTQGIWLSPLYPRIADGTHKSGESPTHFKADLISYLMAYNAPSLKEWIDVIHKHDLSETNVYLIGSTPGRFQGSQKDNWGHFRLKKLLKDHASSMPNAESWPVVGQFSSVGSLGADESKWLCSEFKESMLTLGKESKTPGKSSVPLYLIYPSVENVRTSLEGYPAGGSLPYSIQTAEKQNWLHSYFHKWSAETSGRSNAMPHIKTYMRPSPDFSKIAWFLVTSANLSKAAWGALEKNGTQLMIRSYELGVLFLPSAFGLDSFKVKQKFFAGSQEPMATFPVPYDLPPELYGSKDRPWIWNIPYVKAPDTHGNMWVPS

COc1cccc(COc2ccc3c4c(c(=O)oc3c2)CCCC4)c1
IC50 [1]: 4930 nM

Cc1cc(=O)oc2cc(OCC3=CC[C@H]4C[C@@H]3C4(C)C)ccc12
CC50 [2]: 340 nM
Activity [3]: Non-Toxic
Activity [4]: Toxic
IC50 [1]: 1560 nM

CC1(C)[C@H]2CC=C(COc3ccc4c5c(c(=O)oc4c3)CCC5)[C@@H]1C2
CC50 [2]: 330 nM
Activity [5]: Non-Toxic
IC50 [1]: 1370 nM

COc1cc(COc2ccc3c4c(c(=O)oc3c2)CCCC4)cc(OC)c1OC
IC50 [1]: > 10000 nM

CC1(C)[C@H]2CC=C(COc3ccc4c5c(c(=O)oc4c3)CCCC5)[C@@H]1C2
Activity [5]: Non-Toxic
IC50 [1]: 1230 nM

Cc1cc(=O)oc2cc(OCC3=CC[C@@H]4C[C@H]3C4(C)C)ccc12
CC50 [2]: 320 nM
Activity [3]: Non-Toxic
Activity [4]: Toxic
IC50 [1]: 4310 nM

COc1cc(COc2ccc3c(C)cc(=O)oc3c2)cc(OC)c1OC
IC50 [1]: > 10000 nM

COc1cccc(COc2ccc3c(C)cc(=O)oc3c2)c1
IC50 [1]: > 10000 nM

CC1(C)[C@H]2CC=C(CCOc3ccc4c5c(c(=O)oc4c3)CCC5)[C@@H]1C2
Activity [4]: Dose-dependent effect
IC50 [1]: 1090 nM

CC1(C)[C@H]2CC=C(CCOc3ccc4c5c(c(=O)oc4c3)CCCC5)[C@@H]1C2
CC50 [2]: 2300 nM
Activity [4]: Dose-dependent effect
IC50 [1]: 1450 nM

CC1(C)[C@@H]2CC=C(COc3ccc4c5c(c(=O)oc4c3)CCC5)[C@H]1C2
fold change (FC) [6]: 8
CC50 [2]: 180 nM
Activity [3]: Non-Toxic
CC50 at 72 h ([4]; MCF7 cells expressing Tdp1): > 100000 nM
IC50 [1]: 675 nM

COc1cc(COc2ccc3c4c(c(=O)oc3c2)CCC4)cc(OC)c1OC
IC50 [1]: > 10000 nM

CC1(C)[C@@H]2CC=C(COc3ccc4c5c(c(=O)oc4c3)CCCC5)[C@H]1C2
CC50 [2]: 410 nM
Activity [3]: Non-Toxic
Activity [5]: Non-Toxic
IC50 [1]: 1200 nM
